proCasp7 act: counter-screen for procaspase-3 activators: activators of human procaspase-7; P55210; actives 0.093% (n = 330,000); AID 463210; activation, % at 8.5 µM; recombinant procaspase-7, Ac-DEVD-pNA absorbance 405 nm; D23A/D198A/D206A triple mutant, cannot self-cleave; scale: DMSO 0, 5 µM enzyme 100;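 active = percent activation above the screen-wide mean plus 3 SD, cut at about 25% in these data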
Target sequence (P55210 whole entry D23A/D198A/D206A): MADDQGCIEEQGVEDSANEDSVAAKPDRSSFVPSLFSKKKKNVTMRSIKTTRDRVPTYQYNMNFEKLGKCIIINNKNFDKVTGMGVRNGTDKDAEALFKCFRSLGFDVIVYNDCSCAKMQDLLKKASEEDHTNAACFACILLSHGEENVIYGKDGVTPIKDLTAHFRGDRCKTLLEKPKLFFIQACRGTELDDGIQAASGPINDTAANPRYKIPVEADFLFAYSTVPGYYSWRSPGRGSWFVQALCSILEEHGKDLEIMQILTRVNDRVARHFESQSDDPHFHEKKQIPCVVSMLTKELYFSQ
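System: Procaspase-7 triple mutant (PC-7 D3A); measure: % activation from two-timepoint absorbance difference, scaled to controls; times: 1 h compound preincubation, 2 h substrate cleavage, 25 °C; also added: Ac-DEVD-pNA substrate, 400 µM as added; measured by: Epi-absorbance of released pNA at 405 nm, two timepoints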
procasp3 activ: activates human procaspase-3 | P42574 | recombinant procaspase-3 D3A, Ac-DEVD-pNA absorbance 405 nm | activation, % at 8.5 µM | actives 0.11% (n = 330,000);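 active = activation above the mean of all tested compounds plus 3 SD, cut at about 21% in these data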;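 also: 0% = DMSO alone and 100% = DMSO wells spiked with extra 5 µM PC-3 D3A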
Target sequence (P42574 whole entry D9A/D28A/D175A): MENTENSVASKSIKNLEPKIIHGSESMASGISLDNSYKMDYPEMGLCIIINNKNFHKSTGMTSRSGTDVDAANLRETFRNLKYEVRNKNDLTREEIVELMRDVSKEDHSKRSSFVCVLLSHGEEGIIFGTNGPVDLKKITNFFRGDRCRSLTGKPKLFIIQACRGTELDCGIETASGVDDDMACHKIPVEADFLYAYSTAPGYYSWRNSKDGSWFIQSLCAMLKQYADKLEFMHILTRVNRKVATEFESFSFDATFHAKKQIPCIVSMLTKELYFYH
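material = Procaspase-3 D3A mutant | probe or stimulus = Ac-DEVD-pNA | compound = single dose, 8.5 µM nominal compound, 0.8% DMSO | timing = 1 h preincubation, 2 h reaction | measured by = 405 nm absorbance of p-nitroaniline, reads at 0 and 120 min | benchmarks = DMSO-only low control, 5 µM PC-3 D3A high control | repeats = singlicate, each compound tested once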
PREPL inh: inhibitors of human prolyl oligopeptidase-like enzyme PREPL | Q4J6C6 | recombinant PREPL, fluorescence polarization activity-based probe | inhibition, % at 5.96 µM | actives 0.68% (n = 320,000) | AID 2751; in the data active = inhibition above about 43%;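 also: 0% = enzyme with DMSO and 100% = wells lacking enzyme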
LYPLA1 inh: counter-screen for PME1 inhibitors: inhibitors of human LYPLA1; actives 0.16% (n = 320,000); recombinant LYPLA1, FP-Rh probe fluorescence polarization; AID 2174; O75608; inhibition, % at 5.9 µM;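 active = inhibition above the mean of all tested compounds plus 3 SD, set per campaign, cut at about 14% in these data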;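 also: inhibitors block serine hydrolase probe labeling of LYPLA1 so polarization falls; 0% = enzyme with DMSO and 100% = wells lacking LYPLA1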
LYPLA2 inh: LYPLA2 (human) inhibition in PME1 counter-screen; O95372; recombinant LYPLA2, FP-Rh probe fluorescence polarization; inhibition, % at 5.9 µM; actives 0.38% (n = 320,000);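 active = inhibition above the screen-wide mean plus 3 SD, limit set per campaign, cut at about 26% in these data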;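 also: 0% = LYPLA2 with DMSO and 100% = wells lacking LYPLA2 enzyme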
LYPLA2 confirm: LYPLA2 (human) inhibition, confirmation counter-screen; recombinant LYPLA2, FP-Rh probe fluorescence polarization; shares compounds with LYPLA2 inh; inhibition, % at 5.9 µM; actives 72% (n = 1,100); AID 2232;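 active = mean inhibition across replicates above the hit cutoff set in the primary screen, cut at about 26% in these data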;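 also: blocked labeling of the enzyme by serine hydrolase FP-Rh probe lowers polarization; 0% = enzyme with DMSO and 100% = wells lacking LYPLA2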
LYPLA2 ABPP: inhibitors of human LYPLA2. shares compounds with LYPLA2 inh. rhLYPLA2 in mouse brain proteome, gel ABPP FP-Rh. inhibition, % at 20 µM. actives 30% (n = 150);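 active = inhibition of LYPLA2 enzyme probe labeling above about 50%, limit read from the data; inactive = inhibition below that limit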;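 also: loss of FP-Rh probe labeling of the LYPLA2 gel band measured as band density; 0% = DMSO only control band and 100% = blank gel background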
The depositor's hits bear a star; x = no result given. In the library only some 1% were active in any assay of this set; here they are far more common.

SMILES | proCasp7 act | procasp3 activ | PREPL inh | LYPLA1 inh | LYPLA2 inh | LYPLA2 confirm | others
Cc1ccc(CNC(=O)Cn2ccc3cc(S(=O)(=O)N4CCCCCC4)ccc32)cc1 | -3.1 | 1.1 | 13.6 | -3.1 | 2.8 | x
COc1ccc(-c2c[n+](CC(=O)c3ccccc3)c3n2CCCCC3)cc1 | -7.1 | 3.9 | 21.5 | -1.7 | -0.7 | x
CCOC(=O)C1(Cc2ccc(OC)cc2)CCN(C(=O)CN2CCN(CC)CC2)CC1 | 13.3 | 7.7 | 1.9 | 0.5 | -0.2 | x
CC1=NN(c2ccccc2)C(=O)/C1=C\c1ccc(Oc2ccc([N+](=O)[O-])cc2[N+](=O)[O-])cc1 | 3.7 | 7.5 | 10.9 | 12.0 | 40.7* | 30.9*
O=C(O)C1=C[C@H](c2ccc3c(c2)OCO3)C[C@H](OCc2ccc(CO)cc2)O1 | -8.1 | -7.9 | -12.8 | 0.4 | -2.8 | x
NC(=O)CC(NC(=O)c1ccc(Br)cc1)c1ccc(N2CCN(c3ccccc3)CC2)c([N+](=O)[O-])c1 (stereo not given) | -11.7 | 3.7 | -2.5 | -3.8 | 26.2* | 28.4*
Cc1ccc(S(=O)(=O)N(C)CC(=O)NCC(c2ccco2)N(C)C)cc1 (stereo not given) | 5.7 | 0.9 | 8.8 | 2.2 | 7.0 | x
Cn1cc(C(=O)NCCN2CCN(c3cccc(Cl)c3)CC2)c2c3ccccc3n(C)c2c1=O | 9.9 | -0.3 | 45.9* | 6.7 | 25.9* | 35.1*
CC(C)CCn1c(=O)c2sccc2n2c(CCCC(=O)N3CCC(N4CCCCC4)CC3)nnc12 | -17.7 | -0.8 | -4.9 | 5.8 | 27.9* | 3.1
Cc1cccc(Sc2ccc([N+](=O)[O-])cn2)c1 | -0.6 | 5.4 | 11.3 | 0.0 | 29.2* | 28.5*
O=C1OCCN1C(=O)[C@H]1[C@H](c2ccc(Cl)cc2)C(c2ccccc2)=NN1c1ccccc1 | -5.3 | -4.3 | x | x | x | x
CN(C)c1ccc(-c2noc(C3CCN(S(=O)(=O)c4ccc(C(=O)O)cc4)CC3)n2)cc1 | -5.9 | 6.9 | 8.6 | 4.8 | 29.6* | 28.7*
Nc1nc(CN2CCc3ccccc3C2)nc(Nc2ccccc2)n1 | 7.5 | 4.2 | 24.1 | -1.7 | 6.1 | x
CCn1c(SCC(=O)c2ccc(F)cc2)nnc1-c1ccoc1C | 1.5 | -2.5 | 4.7 | 4.7 | 34.7* | -2.6
Cc1cccc(C(=O)N2CCCC(c3nc(-c4ccc(C)o4)no3)C2)c1 (stereo not given) | 7.4 | 1.9 | 5.4 | 3.0 | 6.1 | x
Brc1ccc(CSc2ccc3nnc(-c4cccnc4)n3n2)cc1 | -1.1 | -6.0 | 19.8 | -3.8 | 6.3 | x
CCOc1ccc(CNc2ccc(N3CCN(Cc4ccccc4)CC3)cc2)cc1 | -0.2 | -8.9 | 17.1 | 2.1 | -4.8 | x
O=C(CSc1nnc(NC2CCCCC2)s1)Nc1ccc2c(c1)C(=O)c1ccccc1C2=O | -1.7 | -5.3 | 4.6 | -5.8 | 1.2 | x
CCc1c(C)nc2cc(-c3ccc(OC)c(OC)c3)nn2c1N1CCC(C)CC1 | 0.6 | 6.1 | 6.8 | -0.9 | -0.8 | x
CC1CCC(NC(=O)CC(C)(C)Cc2nc3ccccc3c(=O)[nH]2)CC1 (stereo not given) | 20.2 | 2.8 | -18.4 | -3.7 | -2.8 | x
CCOC(=O)N1CCN(C(=O)c2ccc(Cn3c(=S)[nH]c4cc(C(=O)OC)ccc4c3=O)cc2)CC1 | 9.4 | -4.9 | 2.3 | 3.4 | 28.8* | 18.6
N#CCC(=O)Nc1ccc(C(=O)OCc2ccccc2Oc2ccccc2)cc1 | -0.4 | -2.7 | -15.8 | 6.8 | 26.0* | -82.8
CCOc1ccc(Nc2nc(-c3sc(N)nc3C)cs2)cc1 | -15.3 | 2.8 | 18.1 | -5.4 | 1.1 | x
Cc1ccccc1Sc1ccc([N+](=O)[O-])cn1 | 3.9 | -0.6 | 0.8 | 3.6 | 34.4* | 31.2*
COc1cc(/C=C2\C(=O)N(c3ccccc3)N=C2C)ccc1Oc1ccc([N+](=O)[O-])cc1[N+](=O)[O-] | 11.3 | -0.7 | 11.3 | 0.3 | 30.7* | 17.8
SMILES | proCasp7 act | procasp3 activ | PREPL inh | LYPLA1 inh | LYPLA2 inh | LYPLA2 confirm | others
CCOc1ccc(C(=O)CSc2nnc3ccccn23)cc1 | -9.8 | 6.1 | 7.3 | 1.4 | 3.4 | x
Cc1ccccc1Sc1ccc(N)cn1 | -4.9 | -5.5 | 10.0 | -0.9 | 5.2 | x
CCN(C(=O)CSc1nc2ccccc2c(=O)n1-c1cccc(C)c1)C1CCS(=O)(=O)C1 (stereo not given) | 10.2 | 11.7 | -4.2 | -1.1 | -0.1 | x
CCOC(=O)c1ccc(NC(=S)N2CCCC2c2ccc(OC)c(OC)c2)cc1 (stereo not given) | 2.3 | 0.0 | 10.4 | 0.3 | 30.3* | 25.3
COc1ccc(Cl)cc1S(=O)(=O)N1CCCC(C(=O)NCc2ccccc2)C1 (stereo not given) | 15.0 | -4.0 | 14.1 | -2.9 | -2.5 | x
CS(=O)(=O)N1CCCC(C(=O)Nc2c(F)cccc2F)C1 (stereo not given) | 1.1 | 2.5 | -1.1 | 0.8 | 0.6 | x
COc1ccc(CNC(=O)CN(C(=O)c2csnn2)c2cccc(F)c2)cc1 | -4.9 | -14.1 | 1.4 | 0.4 | 1.6 | x
Fc1ccccc1COc1ccc(Br)cc1CNCc1ccncc1 | 2.4 | -1.9 | -11.4 | -3.6 | 27.0* | 2.0
Cc1ccc(-c2noc(C3CCN(S(=O)(=O)c4ccc5c(c4)OCCO5)CC3)n2)o1 | 7.5 | -2.0 | -1.8 | 6.1 | 56.0* | 54.0* | LYPLA2 ABPP=9.0
COc1ccc(-c2cccc(NC(=O)COc3ccc(Cl)cc3)c2)nn1 | 3.6 | -5.4 | -21.1 | -7.2 | -5.9 | x
COCCn1c(=O)[nH]c2cc(C(=O)NCCN3CCN(c4cccc(Cl)c4)CC3)ccc2c1=O | -3.5 | 3.1 | -13.5 | 5.5 | 44.6* | 35.6*
CC1Sc2ccc(S(=O)(=O)N3CCC(C(=O)N(C)Cc4ccccc4)CC3)cc2NC1=O (stereo not given) | -6.5 | 2.2 | 3.6 | -4.7 | 5.0 | x
CS(=O)(=O)Nc1ccc(N2CCN(c3ccc(C(F)(F)F)cn3)CC2)nc1 | -7.4 | 4.2 | 17.0 | 8.5 | 84.1* | 82.6* | LYPLA2 ABPP=72.0*
CCc1ccc(S(=O)(=O)/N=C2/C=C(Sc3ncn[nH]3)C(=O)c3ccccc32)cc1 | -24.4 | -13.8 | 16.8 | 1.5 | 40.0* | 47.4*
O=C(O)c1nn(CC(=O)N2CCN(c3ncc(C(F)(F)F)cc3Cl)CC2)c(=O)c2ccccc12 | -2.4 | 1.9 | 11.7 | 3.1 | 26.3* | 30.5*
NS(=O)(=O)c1ccc(C(=O)O)cc1 | 3.1 | -8.2 | -0.1 | 2.1 | 3.5 | x
CC1(C)Cc2ccccc2-c2nc3n(c(=O)c21)CCCS3 | -3.9 | 5.5 | 2.0 | -0.3 | 8.7 | x
Nc1ccc(Oc2ccc([N+](=O)[O-])cc2[N+](=O)[O-])cc1 | 9.7 | -1.8 | 5.1 | 2.3 | 54.3* | 57.5* | LYPLA2 ABPP=1.0
